The experiment has as its target T1, 15-LOX-2 (Homo sapiens, UniProt O15296).
T1 sequence (O15296 1-676): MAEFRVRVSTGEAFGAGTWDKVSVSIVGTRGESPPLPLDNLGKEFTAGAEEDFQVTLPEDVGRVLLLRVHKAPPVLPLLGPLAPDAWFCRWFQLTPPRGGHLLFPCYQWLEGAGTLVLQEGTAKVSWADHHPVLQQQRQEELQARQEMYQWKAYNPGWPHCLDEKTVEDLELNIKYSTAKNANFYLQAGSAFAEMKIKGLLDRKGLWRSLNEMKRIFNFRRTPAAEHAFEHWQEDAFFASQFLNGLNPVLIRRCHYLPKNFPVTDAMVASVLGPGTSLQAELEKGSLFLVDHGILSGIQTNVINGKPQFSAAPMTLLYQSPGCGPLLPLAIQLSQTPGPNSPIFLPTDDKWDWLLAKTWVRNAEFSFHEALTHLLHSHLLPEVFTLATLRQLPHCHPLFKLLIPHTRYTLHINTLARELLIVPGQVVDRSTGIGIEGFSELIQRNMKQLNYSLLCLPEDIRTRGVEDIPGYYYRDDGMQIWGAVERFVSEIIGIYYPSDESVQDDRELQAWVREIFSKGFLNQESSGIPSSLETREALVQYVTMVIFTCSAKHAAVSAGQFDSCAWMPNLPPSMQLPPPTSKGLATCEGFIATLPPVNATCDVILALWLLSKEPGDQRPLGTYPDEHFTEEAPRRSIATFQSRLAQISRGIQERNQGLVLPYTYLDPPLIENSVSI
The experiment can be described thus: 96-well allosteric effector assay. The class given is biochemical. The following applies: for AA/GLA ratio (15-HETE/13-HOTrE(γ) peak area ratio): 4 µM AA and 16 µM GLA, ratio without effector 2.3 ± 0.1. The essentials:
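15-LOX-2 (~150 nM final) is preincubated 30 s with the perdeuterated effector in 50 mM ammonium bicarbonate, pH 7.5, with 0.01% PPS detergent in 96-well plates. Turnover uses AA:GLA at 1:4 (20 µM total substrate), kept below 20% conversion. Plates are held at 4° C during HPLC-MS analysis, with products identified by MS/MS. The substrate preference is the 15-HETE/13-HOTrE(γ) peak-area ratio.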

On to `[2H]C(C([2H])=C([2H])C([2H])(O)C([2H])([2H])C([2H])([2H])C([2H])([2H])C([2H])([2H])C([2H])([2H])[2H])=C([2H])C([2H])([2H])C([2H])([2H])C([2H])([2H])C([2H])([2H])C([2H])([2H])C([2H])([2H])C([2H])([2H])C(=O)O` (stereo not drawn) [d30-13-HODE], for which the “AA/GLA ratio (15-HETE/13-HOTrE(γ) peak area ratio)” value runs as follows: (10 µM d30-13-HODE) 1.4 ± 0.1; (20 µM d30-13-HODE) 1.1 ± 0.1. In addition, where the note is “based on standard curve for AA and GLA products, data not shown”, the “effect on AA and GLA catalysis” value is recorded as “reducing AA catalysis, but not affecting GLA catalysis significantly”.

The record behind these values is publication PMC4398643 (Analytical biochemistry, 2015).
